Experimental data of several laboratories.
Each line is one published result; the experiments were not run side by side.
NT5E: 5'-nucleotidase (NT5E, Homo sapiens, UniProt P21589)
MAP4K5: Mitogen-activated protein kinase kinase kinase kinase 5 (MAP4K5, Homo sapiens, UniProt Q9Y4K4)
PDGFRA: Platelet-derived growth factor receptor alpha (PDGFRA, Homo sapiens, UniProt P16234)
XDH: Xanthine dehydrogenase/oxidase (XDH, Bos taurus, UniProt P80457)

COC(=O)c1ccc(NC(=O)c2sc3nc(-c4ccccc4)cc(C(F)(F)F)c3c2N)cc1  inhibition (NT5E; enzyme activity, inhibitor, HPLC; 10 µM): 94%
C1=C/COCc2cc(ccc2OCCN2CCCC2)Nc2nccc(n2)-c2cccc(c2)COC/1  remaining binding (MAP4K5; binding; 0.1 µM): 90%
Cc1cc(C)c(C#N)c(SC=CC(=O)Nc2ccon2)n1  inhibition (NT5E; enzyme activity, inhibitor; 10 µM): 34%
C#Cc1cnc(Nc2ccnc(CO)c2)nc1Nc1ccccc1S(C)(=O)=NC#N (stereo not drawn)  remaining signal (PDGFRA; cell-free assay; 1 µM): 58%
N#Cc1ccc(NC(=O)Nc2ccccc2)cc1  remaining binding (PDGFRA; cell-free assay, competition with immobilised ligand; 25 µM): 92%
O=C(NS(=O)(=O)c1ccccc1)c1cc2ccccc2n1Cc1ccc(Br)c2ccccc12  inhibition (XDH; enzyme activity, inhibitor, absorbance; 10 µM): 20.3%
CC(=O)ON=C1C=CC(=C(C#N)c2ccccc2)C=C1  activity vs control (Dual specificity tyrosine-phosphorylation-regulated kinase 1A (Dyrk1a, Rattus norvegicus, UniProt Q63470); enzyme activity, inhibitor, ADP detection; 20 µM): 101%
CCCCC(=O)Nc1ccc(-c2ccc3ncn(CCC)c(=O)c3c2)cn1  remaining binding (MAP4K5; binding, competition with immobilised ligand; 0.5 µM): 92%
Cc1cc(C)c(C#N)c(SCC(=O)Nc2ccon2)n1  inhibition (NT5E; enzyme activity, inhibitor; 10 µM): 3%
NC/C(=C\F)COc1cccc(Cn2c(=S)[nH]c(=O)c3[nH]cnc32)c1  remaining activity (Lactoperoxidase (LPO, Bos taurus, UniProt P80025); enzyme activity, inhibitor; 20 µM): 14.2%
CC(C)(O)c1coc(S(=O)(=O)NC(=O)c2cc3ccccc3n2Cc2ccc(Br)c3ccccc23)c1  inhibition (XDH; enzyme activity, inhibitor, absorbance; 10 µM): 1.21%
COCCOCCOCCNC(=O)CSc1nc(-c2ccccc2)cc(C(F)(F)F)c1C#N  inhibition (NT5E; enzyme activity, inhibitor; 10 µM): -20%
COc1ccc2oc(-c3ccc4nc(N)oc4c3)c/c(=N\c3ccccc3NC(=O)CCN)c2c1  remaining activity (Platelet-derived growth factor receptor alpha (PDGFRA, Homo sapiens, UniProt P16234, D842V); enzyme activity, inhibitor; 1 µM): 91%
Cc1cc(C)c(C#N)c(SCC(=O)Nc2cccnc2)n1  inhibition (NT5E; enzyme activity, inhibitor; 10 µM): 5%
Oc1ncnc2[nH]ncc12  inhibition (XDH; enzyme activity, inhibitor; 250 µg/mL): 99.3%
